{"source": "ChEMBL document CHEMBL1155548", "about": "“Synthesis and evaluation of new endomorphin-2 analogues containing (Z)-alpha,beta-didehydrophenylalanine (Delta(Z)Phe) residues” (J Med Chem, 2010)", "target": "Delta-type opioid receptor (Homo sapiens, UniProt P41143)", "sequence (P41143 whole entry)": "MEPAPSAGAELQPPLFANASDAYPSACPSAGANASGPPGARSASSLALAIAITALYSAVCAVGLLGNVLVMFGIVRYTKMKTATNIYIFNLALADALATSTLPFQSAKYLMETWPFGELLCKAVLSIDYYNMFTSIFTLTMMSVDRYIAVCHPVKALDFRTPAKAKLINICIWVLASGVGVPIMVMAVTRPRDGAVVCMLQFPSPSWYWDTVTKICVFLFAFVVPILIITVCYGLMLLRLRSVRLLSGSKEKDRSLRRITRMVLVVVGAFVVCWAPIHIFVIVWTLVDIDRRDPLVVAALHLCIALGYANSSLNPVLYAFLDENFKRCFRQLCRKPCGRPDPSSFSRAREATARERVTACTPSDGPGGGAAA", "test": "Displacement of [3H]DPDPE from human delta opioid receptor expressed in HEK293 cells up to 100 uM; call rule not given here", "type": "cell-based", "outline": "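Crude membranes from transfected cells: HN9.10 cells expressing rat μ-opioid receptor, competed against μ-selective agonist [³H]DAMGO; HEK293 cells expressing human δ-opioid receptor, competed against δ-selective agonist [³H]DPDPE. Competitive displacement with three independent experiments, fitted by non-linear regression; Ki derived from IC50 via Cheng–Prusoff equation.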", "data": [{"smiles": "NC(=O)[C@H](Cc1ccccc1)NC(=O)/C(=C/c1ccccc1)NC(=O)[C@@H]1CCCN1C(=O)[C@@H](N)Cc1ccc(O)cc1", "values": [{"measurement": "Ki", "value": "Not Active"}]}]}
